# Experimental data collected from several papers.
# Compare with care: the assays were run in different laboratories.
# Cell line: HeLa
# Effect on: cell growth or viability
SMILES,technique,time,CC50
CSSc1ccccc1C(=O)O,MTT,48 h,409 µM
O=[N+]([O-])c1ccc(-c2nc3cccc(O)c3[nH]2)o1,resazurin,72 h,20 µM
CCOP(=O)(OCC)[C@@H]1C[C@@H](n2cc(Cn3cnc4c(N)ncnc43)nn2)ON1C (racemic),,72 h,> 250 µM
CN1CC[C@H](c2c(O)cc(O)c3c(=O)cc(-c4ccccc4Cl)oc23)[C@H](O)C1,MTT,72 h,0.12 µM
CCOP(=O)(OCC)[C@@H]1C[C@H](n2cc(Cn3cc(C)c(=O)[nH]c3=O)nn2)ON1C (racemic),,72 h,> 250 µM
O=C(O)c1ccc(O)c2ncccc12,,,> 1000 µM
Cc1ccn2c(C(=O)N3CCN(Cc4cn(-c5ccc(Br)cc5)nn4)CC3)c(C)nc2c1,resazurin,,> 100 µM
COCCN1CCN(c2nc(SCCc3ccccc3)c(C#N)c3c2COC(C)(C)C3)CC1,,,< 50 µM
Cc1nc2ccc(Cl)cn2c1C(=O)N1CCN(Cc2cn(-c3ccc(Br)cc3)nn2)CC1,resazurin,,> 100 µM
COC(=O)[C@@H]1Cc2c([nH]c3ccccc23)[C@@H](c2ccc3c(c2)OCO3)N1,MTT,48 h,10 µg/mL
Cc1nc2ccc(Cl)cn2c1C(=O)N1CCN(Cc2cn(-c3ccccc3F)nn2)CC1,resazurin,,> 100 µM
CCOP(=O)(OCC)[C@@H]1C[C@@H](n2cc(C(=O)OC)nn2)ON1C (relative stereo),,72 h,> 250 µM
Cc1nc2ccc(Cl)cn2c1C(=O)N1CCN(Cc2cn(-c3ccc(F)c(Cl)c3)nn2)CC1,resazurin,,> 100 µM
CCOP(=O)(OCC)[C@@H]1C[C@@H](n2cc(-c3nccn3C)nn2)ON1C,,72 h,> 250 µM
COC(=O)c1ccnc(C(=O)OC)c1,,,> 1000 µM
Cc1nc2ccc(Cl)cn2c1C(=O)N1CCN(Cc2cn(-c3ccccc3Cl)nn2)CC1,resazurin,,> 100 µM
